For 15 compounds, IC50 results are on record in ChEMBL document CHEMBL3085713, “Facile preparation of tetrahydro-5H-pyrido[1,2,3-de]-1,4-benzoxazines via reductive cyclization of 2-(8-quinolinyloxy)ethanones and their antioxidant activity” (Bioorg Med Chem Lett, 2013).

The nature of experiment [1]: Antioxidant activity assessed as ABTS free radical scavenging activity after 3 mins by spectrophotometry. In kind it is functional. In outline:
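ABTS (2 mM stock in PBS, pH 7.4) reacted with 70 mM K2S2O8, left in dark at room temperature 15-16 h, then diluted with PBS to absorbance 0.70 ± 0.03 at 734 nm. Sample in DMSO (0.1 mL, range of concentrations) mixed with 1.9 mL radical solution; absorbance read at ambient temperature after 3 min, PBS blank. Scavenging % vs sample-free control; triplicate means; IC50 = concentration scavenging 50%.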

Experiment [2] deals with Radical scavenging activity. The experiment can be described thus: Antioxidant activity assessed as DPPH free radical scavenging activity after 30 mins by spectrophotometry. It is filed as functional. A digest of the protocol: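 Sample in DMSO (0.1 mL, range of concentrations) added to 1.9 mL of 0.004% (w/v) DPPH radical in ethanol; incubated at 37 °C, absorbance read at 517 nm after 30 min. Scavenging % = (A control − A test)/A control × 100, control lacking sample. Triplicate, means used; IC50 taken as concentration scavenging 50% of radicals.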

As usually defined, the pIC50 is the negative decadic logarithm of the IC50, by convention in mol/L.

pIC50: −log10 of the molar value.

Take `c1ccc(C2COc3cccc4c3N2CCC4)cc1` (stereo not given): the pIC50 in experiment [1] was 4.42; in experiment [2], 4.10.

Take `Cc1ccc(C2COc3cccc4c3N2CCC4)cc1` (stereo not given): the pIC50 in experiment [1] was 4.32; in experiment [2] it was 4.01.

For `c1cc2c3c(c1)OCC(c1cccc4ccccc14)N3CCC2` (stereo not given), the pIC50 is 4.28 in experiment [1] and 4.12 in experiment [2].

For `c1cc2c3c(c1)OCC(c1ccc4ccccc4c1)N3CCC2` (stereo not given), the pIC50 in experiment [1] was 4.21; in experiment [2], 4.01.

Consider `CC1Oc2cccc3c2N(CCC3)C1c1ccccc1` (stereo not given), for which the figures for the pIC50 in experiment [1] and in experiment [2] were 4.20 and 4.02, respectively.

On to `c1cc2c3c(c1)OCC(c1ccc4c(c1)OCO4)N3CCC2` (stereo not given), for which the pIC50 in experiment [1] is 4.37; in experiment [2], 4.11.

On to `COc1ccccc1C1COc2cccc3c2N1CCC3` (stereo not given), for which the pIC50 in experiment [1] is 4.82; in experiment [2], 4.34.

In the case of `COc1cccc(C2COc3cccc4c3N2CCC4)c1` (stereo not given), the pIC50 in experiment [1] was 5.03; in experiment [2] it was 4.35.

As to `COc1ccc(C2COc3cccc4c3N2CCC4)cc1OC` (stereo not given), the pIC50 was 4.55 in experiment [1] and 4.12 in experiment [2].

On to `COc1ccc(C2COc3cccc4c3N2CCC4)cc1` (stereo not given), for which the pIC50 is 4.57 in experiment [1] and 4.19 in experiment [2].

With `Nc1cccc(C2COc3cccc4c3N2CCC4)c1` (stereo not given), the pIC50 in experiment [1] is 4.75; in experiment [2], 4.28.

In the case of `Nc1ccc(C2COc3cccc4c3N2CCC4)cc1` (stereo not given), the pIC50 in experiment [1] was 5.00; in experiment [2] it was 4.35.

In the case of `c1csc(C2COc3cccc4c3N2CCC4)c1` (stereo not given), the pIC50 was 4.69 in experiment [1] and 4.25 in experiment [2].

In the case of `O=C1O[C@H]([C@@H](O)CO)C(O)=C1O` [ASCORBIC ACID], the negative logarithm of the IC50 (pIC50) was 4.74 in experiment [1] and 4.30 in experiment [2].

As for `Cc1cc(C(C)(C)C)c(O)c(C(C)(C)C)c1` [BUTYLATED HYDROXYTOLUENE], the negative logarithm of the IC50 (pIC50) in experiment [1] is 4.49; in experiment [2], 4.20.
